From ChEMBL document CHEMBL1130998, “Structure-activity requirements for flavone cytotoxicity and binding to tubulin” (J Med Chem, 1998)

Experiments:
[1] = system: Panel NCI-60 (60 carcinoma cell lines); assay: In vitro cytotoxic potency against NCI-60 human tumor cell line; format: functional
Tubulin = assay: In vitro inhibitory activity against tubulin polymerization (10 uM); format: protein-complex assay
Tubulin (Homo sapiens) = Tubulin (Homo sapiens) (UniProt P68371+Q9H4B7+P0DPH7+P68366+Q13509+Q71U36+P04350+Q3ZCM7+P07437+P68363+Q9BQE3+Q6PEY2+Q13885+Q9BVA1+Q9BUF5); assay: In vitro inhibition of binding of [3H]colchicine to tubulin at 50 mM.; format: protein-complex assay
[2] = system: Panel NCI-60 (60 carcinoma cell lines); assay: In vitro cytotoxic potency against NCI-60 human tumor cell line was determined; format: functional
Procedure, shortened: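 Tested in the NCI primary in vitro human tumor cell screen. Potency was taken from the dose-response curves, which were also analysed for the differential cytotoxicity pattern typical of antimitotic standard agents.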

Tubulin (Bos taurus) [3] = molecular target: T1, Tubulin (Bos taurus) (UniProt Q6B856+Q862L2+Q862F3); assay: In vitro inhibition of binding of [3H]colchicine to tubulin (10 uM) at compound concentration of 50 mM; format: protein assay
Tubulin (Bos taurus) [4] = molecular target: T1, Tubulin (Bos taurus); assay: In vitro inhibition of binding of [3H]colchicine to tubulin (10 uM) at compound concentration of 5 mM; format: protein assay

Structure (SMILES)	GI50 [1]	also measured
COc1c(OC)c(OC)c(-c2cc(=O)c3c(OC)c(OC)c(OC)c(OC)c3o2)c(OC)c1OC	36 µM	
COc1ccc(-c2oc3cc(OC)c(O)c(OC)c3c(=O)c2OC)cc1O	54 µM	
COc1ccc(-c2oc3cc(O)c(OC)c(O)c3c(=O)c2O)cc1 [BETULETOL]	4.1 µM	
COc1ccc(-c2oc3c(OC)c(OC)c(OC)c(OC)c3c(=O)c2OC)cc1OC [3,5,6,7,8,3',4'-HEPTAMETHOXYFLAVONE]	> 27 µM	IC50 (Tubulin): > 40 µM; inhibition (Tubulin (Homo sapiens)): 1%
COc1ccc(-c2oc3cc(O)c(C)c(C)c3c(=O)c2OC)cc1O	12 µM	
COc1ccc(-c2cc(=O)c3cc(O)ccc3o2)c(OC)c1OC	30 µM	
COc1cc(-c2cc(=O)c3c(O)c(OC)c(OC)c(OC)c3o2)ccc1O	22 µM	
COc1cc(-c2oc3c(OC)c(OC)cc(O)c3c(=O)c2OC)ccc1O [TERNATIN]	9.5 µM	IC50 (Tubulin): > 40 µM; inhibition (Tubulin (Homo sapiens)): 0%
COc1ccc(-c2cc(=O)c3c(O)c(OC)c(O)cc3o2)cc1 [PECTOLINARIGENIN]	> 31 µM	IC50 (Tubulin): > 40 µM; inhibition (Tubulin (Homo sapiens)): 11%
COc1c(OC)c(OC)c2c(=O)cc(-c3ccc(NC(C)=O)cc3)oc2c1OC		GI50 [2]: > 100 µM
COc1ccc(-c2oc3cc(OC)cc(O)c3c(=O)c2OC)cc1	54 µM	
COc1ccc(-c2cc(=O)c3ccc(O)cc3o2)c(OC)c1OC	58 µM	
COc1ccc(-c2cc(=O)c3c(O)cccc3o2)c(OC)c1OC	45 µM	
COc1ccc(-c2oc3c(O)c(OC)cc(O)c3c(=O)c2OC)cc1OC	> 100 µM	
COc1cc(OC)c2c(=O)cc(-c3ccc(OC)c(OC)c3OC)oc2c1	79 µM	
COc1cc(-c2oc3cc(OC)c(OC)c(O)c3c(=O)c2OC)ccc1O [CHRYSOSPLENOL B]	> 33 µM	
COc1ccccc1-c1cc(=O)c2ccc(OC)c(OC)c2o1	55 µM	
O=c1c(O)c(-c2c(O)cccc2O)oc2cc(O)cc(O)c12	> 100 µM	
O=c1c(O)c(-c2ccc(O)c(O)c2)oc2cc(O)ccc12 [FISETIN]	18 µM	
COc1ccc(-c2cc(=O)c3c(O)c(OC)c(OC)c(OC)c3o2)cc1OC [5-DEMETHYLNOBILETIN]	17 µM	IC50 (Tubulin): > 40 µM; inhibition (Tubulin (Homo sapiens)): 5%
COc1c(OC)c(O)c2c(=O)cc(-c3ccc(O)c(O)c3)oc2c1OC [SIDERITIFLAVONE]	4 µM	
COc1ccc(-c2oc3cc(O)cc(O)c3c(=O)c2OC)cc1 [ERMANIN]	24 µM	
COc1cc(O)c2c(=O)c(O)c(-c3ccc(OC)c(O)c3)oc2c1 [OMBUINE]	37 µM	
COc1ccc(-c2oc3cc(OC)ccc3c(=O)c2O)cc1	4.2 µM	
COc1ccc(-c2oc3c(OC)c(OC)c(OC)c(O)c3c(=O)c2OC)cc1OC	7.1 µM	IC50 (Tubulin): > 40 µM; inhibition (Tubulin (Homo sapiens)): 4%
COc1ccc(-c2cc(=O)c3c(O)c(O)c(OC)cc3o2)cc1O	> 100 µM	
COc1cc(-c2oc3c(OC)c(OC)c(OC)c(O)c3c(=O)c2OC)ccc1O	7.6 µM	IC50 (Tubulin): > 40 µM; inhibition (Tubulin (Homo sapiens)): 0%

Structure (SMILES)	GI50 [1]	also measured
O=c1c(O)c(-c2ccc(O)c(O)c2)oc2cc(O)cc(O)c12 [QUERCETIN]	60 µM	
COc1cc(-c2oc3c(OC)c(O)c(OC)c(O)c3c(=O)c2OC)cc(O)c1OC	32 µM	
COc1ccc(-c2oc3cc(O)cc(O)c3c(=O)c2OC)cc1O	1.7 µM	inhibition (Tubulin (Bos taurus) [3]): 75%; inhibition (Tubulin (Bos taurus) [4]): 43%; IC50 (Tubulin): 3 µM
COc1ccc(-c2oc3cc(O)cc(O)c3c(=O)c2OC)cc1OCc1ccccc1	8.3 µM	
COc1ccc(-c2cc(=O)c3c(O)cc(O)cc3o2)cc1OC	48 µM	
COc1cc(OC)c2c(=O)c(O)c(-c3ccc(OC)c(OC)c3)oc2c1	6.6 µM	IC50 (Tubulin): > 40 µM; inhibition (Tubulin (Homo sapiens)): 0%
COc1ccc(-c2cc(=O)c3c(O)c(OC)c(O)cc3o2)cc1O	6 µM	
COc1ccc(-c2cc(=O)c3c(O)cc(C)cc3o2)cc1OC	> 100 µM	
COc1ccc(-c2oc3cc(OC)c(C)c(C)c3c(=O)c2OC)cc1O	44 µM	
O=c1c(O)c(-c2cc(O)c(O)c(O)c2)oc2cc(O)cc(O)c12 [MYRICETIN]	36 µM	
COc1cc(-c2cc(=O)c3c(OC)c(OC)c(OC)c(OC)c3o2)cc(OC)c1OC [HEPATAMETHOXYFLAVONE]	32 µM	
COc1cc(O)c2c(=O)c(OC)c(-c3ccc(OC)c(O)c3)oc2c1 [AYANIN]	32 µM	IC50 (Tubulin): > 40 µM; inhibition (Tubulin (Homo sapiens)): 0%
COc1c(O)cc2oc(-c3ccc(O)cc3)cc(=O)c2c1O [HISPIDULIN]	33 µM	
COc1cc(O)c2c(=O)c(O)c(-c3ccc(O)c(O)c3)oc2c1 [RHAMNETIN]	8.9 µM	
COc1ccc2c(=O)c(O)c(-c3ccc(OC)c(OC)c3)oc2c1	5.5 µM	IC50 (Tubulin): > 40 µM; inhibition (Tubulin (Homo sapiens)): 0%
COc1ccc(-c2cc(=O)c3c(O)cc(O)cc3o2)c(OC)c1OC	68 µM	
COc1ccc(-c2cc(=O)c3c(OC)c(OC)c(OC)cc3o2)cc1	28 µM	
COc1ccc2c(=O)cc(-c3ccc(OC)c(OC)c3OC)oc2c1	78 µM	
COc1cc2oc(-c3ccc(O)cc3)cc(=O)c2c(OC)c1OC	> 100 µM	
COc1cc(-c2cc(=O)c3c(O)c(OC)c(OC)c(OC)c3o2)cc(OC)c1OC [GARDENIN]	19 µM	IC50 (Tubulin): > 40 µM; inhibition (Tubulin (Homo sapiens)): 0%
COc1ccc2oc(-c3ccc(OC)c(OC)c3OC)cc(=O)c2c1	42 µM	
COc1ccc(-c2oc3ccccc3c(=O)c2O)cc1OC [3-HYDROXY-3',4'-DIMETHOXYFLAVONE]	32 µM	
COc1ccc(-c2oc3cc(OC)c(OC)c(OC)c3c(=O)c2O)cc1O	14 µM	IC50 (Tubulin): > 40 µM; inhibition (Tubulin (Homo sapiens)): 2%
COc1cc(OC)cc(-c2cc(=O)c3c(OC)c(OC)c(OC)c(OC)c3o2)c1	30 µM	
COc1ccc(-c2cc(=O)c3c(O)c(OC)c(O)cc3o2)cc1OC [EUPATILIN]	15 µM	IC50 (Tubulin): > 40 µM; inhibition (Tubulin (Homo sapiens)): 6%
COc1cc2oc(-c3ccc(O)cc3)cc(=O)c2c(OC)c1O	62 µM	
COc1c(O)c(OC)c2oc(-c3ccc(O)c(O)c3)c(OC)c(=O)c2c1O	20 µM	

Structure (SMILES)	GI50 [1]	also measured
COc1cc(O)c2c(=O)c(OC)c(-c3ccc(OC)c(OC)c3)oc2c1 [RETUSIN]	65 µM	
COc1cc(-c2oc3c(OC)c(O)c(OC)c(O)c3c(=O)c2OC)ccc1O	27 µM	IC50 (Tubulin): > 40 µM; inhibition (Tubulin (Homo sapiens)): 6%
COc1cc(-c2cc(=O)c3ccccc3o2)cc(OC)c1OC	18 µM	IC50 (Tubulin): > 40 µM; inhibition (Tubulin (Homo sapiens)): 0%
COc1cc(-c2oc3c(OC)c(O)c(OC)c(O)c3c(=O)c2OC)cc(OC)c1OC	54 µM	IC50 (Tubulin): > 40 µM; inhibition (Tubulin (Homo sapiens)): 6%
COc1ccc(-c2oc3cc(O)c(OC)cc3c(=O)c2OC)cc1O	19 µM	
COc1ccc(-c2cc(=O)c3c(OC)c(OC)c(OC)c(OC)c3o2)c(OC)c1	26 µM	
COc1ccc(-c2oc3cc(OC(C)=O)cc(OC(C)=O)c3c(=O)c2OC)cc1	15 µM	
COc1ccc(-c2oc3cc(O)c(OC)c(O)c3c(=O)c2OC)cc1O [CENTAUREIDIN]	0.24 µM	inhibition (Tubulin (Bos taurus) [3]): 76%; inhibition (Tubulin (Bos taurus) [4]): 35%; IC50 (Tubulin): 2 µM
CCOc1cc(O)c2c(=O)c(OC)c(-c3ccc(OC)c(O)c3)oc2c1	12 µM	
COc1ccc(-c2cc(=O)c3c(OC)c(OC)c(OC)c(OC)c3o2)cc1OC [NOBILETIN]	40 µM	
COc1ccc(OC)c(-c2cc(=O)c3c(OC)c(OC)c(OC)c(OC)c3o2)c1	24 µM	
COc1cc2oc(-c3ccccc3)cc(=O)c2c(O)c1C	> 100 µM	
COc1cc(OC)c(-c2cc(=O)c3c(O)c(OC)c(OC)c(OC)c3o2)cc1OC	60 µM	
COc1ccc(-c2cc(=O)c3c(OC)c(OC)c(OC)c(OC)c3o2)cc1 [TANGERETIN]	54 µM	
COc1cc(OC)c(-c2oc3ccccc3c(=O)c2O)c(OC)c1	5.9 µM	IC50 (Tubulin): 31 µM; inhibition (Tubulin (Homo sapiens)): 22%
COc1ccc(-c2cc(=O)c3c(OC)c(O)c(OC)cc3o2)cc1	43 µM	
COc1ccc(-c2cc(=O)c3c(OC)cccc3o2)c(OC)c1OC	89 µM	
COc1ccc(-c2oc3ccc(C)cc3c(=O)c2O)cc1	76 µM	
COc1ccc(-c2oc3cc(OC)c(OC)c(O)c3c(=O)c2O)cc1O	4 µM	IC50 (Tubulin): > 40 µM; inhibition (Tubulin (Homo sapiens)): 9%
COc1cc(-c2oc3c(OC)cc(OC)c(O)c3c(=O)c2OC)cc(OC)c1OC	19 µM	
COc1c(OC)c(OC)c2c(=O)cc(-c3ccc(OC(C)C)cc3)oc2c1OC	11 µM	
COc1ccc(-c2cc(=O)c3c(O)c(OC)c(O)c(OC)c3o2)cc1 [NEVADENSIN]	59 µM	
COc1c(C)c(O)c2c(=O)cc(-c3ccccc3)oc2c1C	> 100 µM	
COc1ccc(-c2oc3c(OC)c(OC)c(OC)c(O)c3c(=O)c2OC)cc1O	0.13 µM	inhibition (Tubulin (Bos taurus) [3]): 89%; inhibition (Tubulin (Bos taurus) [4]): 59%; IC50 (Tubulin): 0.83 µM
COc1cc(OC)c2c(=O)c(OC)c(-c3ccc(OC)c(O)c3)oc2c1	> 100 µM	
